Converted amounts (≈) assume the structure as drawn. The source made the active and inactive calls. The calls are words filed in the database; no cut-off is given here.
Columns and labels:
[1] = target: T1, Transient receptor potential cation channel subfamily A member 1 (Homo sapiens, UniProt O75762); experiment: Inhibition of full length human TRPA1 at a holding potential of 15 mV measured after 1 min by PatchXpress electrophysiology assay
Procedure, shortened: (§1)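 Medium-throughput PatchXpress electrophysiology on HEK293-T-rex cells expressing TRPA1 (human line; selected compounds also run in a rat TRPA1 line).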

[2] = target: T2, Transient receptor potential cation channel subfamily A member 1 (Rattus norvegicus, UniProt Q6RI86); experiment: Inhibition of full length rat TRPA1 at a holding potential of 15 mV measured after 1 min by PatchXpress electrophysiology assay; procedure, shortened: as §1
[3] = target: Transient receptor potential cation channel subfamily A member 1 (Rattus norvegicus) (UniProt Q6RI86); settings: 1 uM
[4] = target: Voltage-gated inwardly rectifying potassium channel KCNH2 (Homo sapiens, UniProt Q12809)
[5] = target: T3, Potassium voltage-gated channel subfamily KQT member 1 (Homo sapiens, UniProt P51787); experiment: Inhibition of KCNQ1 (unknown origin)
T3 sequence (P51787 whole entry): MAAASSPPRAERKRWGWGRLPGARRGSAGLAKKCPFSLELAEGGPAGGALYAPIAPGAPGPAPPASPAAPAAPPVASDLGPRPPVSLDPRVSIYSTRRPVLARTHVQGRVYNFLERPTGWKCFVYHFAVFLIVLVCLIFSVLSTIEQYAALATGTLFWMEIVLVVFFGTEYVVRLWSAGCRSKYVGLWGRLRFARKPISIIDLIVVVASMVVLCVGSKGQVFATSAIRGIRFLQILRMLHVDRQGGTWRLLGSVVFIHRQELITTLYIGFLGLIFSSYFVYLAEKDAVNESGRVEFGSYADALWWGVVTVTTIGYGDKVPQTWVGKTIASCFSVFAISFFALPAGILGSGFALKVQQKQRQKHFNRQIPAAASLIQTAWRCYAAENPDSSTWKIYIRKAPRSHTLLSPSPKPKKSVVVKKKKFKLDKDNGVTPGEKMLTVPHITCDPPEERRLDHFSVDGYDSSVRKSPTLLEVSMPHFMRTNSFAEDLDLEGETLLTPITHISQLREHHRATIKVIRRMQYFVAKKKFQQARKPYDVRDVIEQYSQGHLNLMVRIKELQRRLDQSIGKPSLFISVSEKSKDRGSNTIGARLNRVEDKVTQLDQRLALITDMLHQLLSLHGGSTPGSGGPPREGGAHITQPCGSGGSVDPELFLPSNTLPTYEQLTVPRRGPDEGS

[6] = target: Transient receptor potential cation channel subfamily V member 1 (Homo sapiens, UniProt Q8NER1); experiment: Inhibition of TRPV1 (unknown origin)
[7] = target: Voltage-gated potassium channel, KQT; KCNQ2(Kv7.2)/KCNQ3(Kv7.3) (Homo sapiens, UniProt O43525+O43526); experiment: Activation of KCNQ2/3 (unknown origin); assay type: protein-complex assay
[8] = target: T1, Transient receptor potential cation channel subfamily A member 1; experiment: Antagonist activity at human TRPA1 by calcium flux based FLIPR assay
Procedure, shortened: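 High-throughput antagonist-mode FLIPR Ca2+ imaging screen of the internal library in 384-well format; hits confirmed by single-rig electrophysiology.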

[9] = target: Sodium channel protein type 5 subunit alpha (Homo sapiens, UniProt Q14524); experiment: Inhibition of Nav1.5 (unknown origin)
[10] = Inhibition of full length opossum TRPA1 hS5 chimera at a holding potential of 15 mV measured after 1 min by PatchXpress electrophysiology assay; design: species or system Monodelphis domestica
[11] = Unbound fraction in Sprague-Dawley rat plasma
MDR1 [12] = experiment: Permeability across apical to basolateral side in RRCK cells expressing MDR1; assay type: ADME, cell-based, Canis lupus familiaris, MDCKII-LE; settings: dog, MDCK-MDR1; read-out: permeability
[13] = target: T1, Transient receptor potential cation channel subfamily A member 1; experiment: Inhibition of full length human TRPA1 oS5 chimera at a holding potential of 15 mV measured after 1 min by PatchXpress electrophysiology assay
[14] = Intrinsic clearance in rat liver microsomes; assay type: ADME, microsome; settings: read-out: CLH
[15] = target: Sodium channel protein type 9 subunit alpha (Homo sapiens, UniProt Q15858); experiment: Inhibition of Nav1.7 (unknown origin)
[16] = Drug level in Sprague-Dawley rat skin epidermal layer; assay type: ADME, Skin epidermis; settings: in vivo
Procedure, shortened: (§2)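 Skin flux study after topical administration. Skin permeability is given in cm/h, and compound concentrations are measured separately in the epidermal and dermal layers, expressed as μg/g.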

[17] = target: T2, Transient receptor potential cation channel subfamily A member 1; experiment: Inhibition of rat TRPA1 at a holding potential of 15 mV measured after 1 min by whole-cell manual patch clamp electrophysiology assay
[18] = Inhibition of full length opossum TRPA1 at a holding potential of 15 mV measured after 1 min by PatchXpress electrophysiology assay; design: species or system Monodelphis domestica
[19] = Permeability in Sprague-Dawley rat skin; assay type: ADME, Zone of skin; settings: read-out: permeability (converted); procedure, shortened: as §2
[20] = Drug level in Sprague-Dawley rat skin dermal layer; assay type: ADME, Dermis; settings: in vivo; procedure, shortened: as §2
[21] = Intrinsic clearance in human liver microsomes; assay type: ADME, microsome; settings: read-out: CLH
MDR1 [22] = experiment: Permeability across basolateral to apical side in RRCK cells expressing MDR1; assay type: ADME, cell-based, Canis lupus familiaris, MDCKII-LE; settings: dog, MDCK-MDR1; read-out: permeability
Rattus norvegicus [23] = experiment: Suppression of cinnamaldehyde-induced flare response in Sprague-Dawley rat at 50 mg/ml administered topically measured after 60 mins by recording blood flow for 30 mins by laser Doppler sonography method; assay type: functional
Procedure, shortened: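 Compound formulated in vehicle, applied topically to rat skin at 50 mg/mL and left for a set time. Then 20% v/v cinnamaldehyde in the same vehicle is applied at that site, and local blood flow is measured by laser Doppler sonography. Free plasma concentrations are also determined.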

[24] = Aqueous solubility of the compound by kinetic miniaturized shakeflask method; assay type: physicochemical; settings: buffer
Procedure, shortened: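 Kinetic miniaturized shake-flask method, starting from a DMSO stock solution.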

Rattus norvegicus [25] = experiment: Anti-inflammatory activity in po dosed Sprague-Dawley rat assessed as reduction in flinching dosed 2 hrs prior to subcutaneous administration of AITC in right hand paw measured for 30 mins; assay type: functional
Procedure, shortened: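 Oral dosing in rats; AITC then given subcutaneously into the right hind paw. Paw flinching is scored, and the minimum effective dose is taken as the lowest dose giving a significant reduction.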

MDCKII-LE = experiment: Permeability in RRCK cells expressing MDR1; settings: dog
Blood = experiment: Drug level in Sprague-Dawley rat blood at 10 to 100 mg/kg, po; assay type: ADME, organism-based; settings: in vivo, read-out: Drug uptake
Procedure, shortened: (§3)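 Rats dosed orally at 10, 30 and 100 mg/kg, with mean systemic concentrations measured. Flare is induced by cinnamaldehyde and blood flow read by laser Doppler sonography, compared against vehicle and a TRPV1 antagonist given as a mechanistic comparator.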

Rattus norvegicus [26] = experiment: Suppression of cinnamaldehyde-induced flare response in Sprague-Dawley rat at 10 to 100 mg/kg administered systemically measured after 75 mins by recording blood flow for 30 mins by laser Doppler sonography method; assay type: functional, organism-based; procedure, shortened: as §3

T2 sequence (Q6RI86 whole entry): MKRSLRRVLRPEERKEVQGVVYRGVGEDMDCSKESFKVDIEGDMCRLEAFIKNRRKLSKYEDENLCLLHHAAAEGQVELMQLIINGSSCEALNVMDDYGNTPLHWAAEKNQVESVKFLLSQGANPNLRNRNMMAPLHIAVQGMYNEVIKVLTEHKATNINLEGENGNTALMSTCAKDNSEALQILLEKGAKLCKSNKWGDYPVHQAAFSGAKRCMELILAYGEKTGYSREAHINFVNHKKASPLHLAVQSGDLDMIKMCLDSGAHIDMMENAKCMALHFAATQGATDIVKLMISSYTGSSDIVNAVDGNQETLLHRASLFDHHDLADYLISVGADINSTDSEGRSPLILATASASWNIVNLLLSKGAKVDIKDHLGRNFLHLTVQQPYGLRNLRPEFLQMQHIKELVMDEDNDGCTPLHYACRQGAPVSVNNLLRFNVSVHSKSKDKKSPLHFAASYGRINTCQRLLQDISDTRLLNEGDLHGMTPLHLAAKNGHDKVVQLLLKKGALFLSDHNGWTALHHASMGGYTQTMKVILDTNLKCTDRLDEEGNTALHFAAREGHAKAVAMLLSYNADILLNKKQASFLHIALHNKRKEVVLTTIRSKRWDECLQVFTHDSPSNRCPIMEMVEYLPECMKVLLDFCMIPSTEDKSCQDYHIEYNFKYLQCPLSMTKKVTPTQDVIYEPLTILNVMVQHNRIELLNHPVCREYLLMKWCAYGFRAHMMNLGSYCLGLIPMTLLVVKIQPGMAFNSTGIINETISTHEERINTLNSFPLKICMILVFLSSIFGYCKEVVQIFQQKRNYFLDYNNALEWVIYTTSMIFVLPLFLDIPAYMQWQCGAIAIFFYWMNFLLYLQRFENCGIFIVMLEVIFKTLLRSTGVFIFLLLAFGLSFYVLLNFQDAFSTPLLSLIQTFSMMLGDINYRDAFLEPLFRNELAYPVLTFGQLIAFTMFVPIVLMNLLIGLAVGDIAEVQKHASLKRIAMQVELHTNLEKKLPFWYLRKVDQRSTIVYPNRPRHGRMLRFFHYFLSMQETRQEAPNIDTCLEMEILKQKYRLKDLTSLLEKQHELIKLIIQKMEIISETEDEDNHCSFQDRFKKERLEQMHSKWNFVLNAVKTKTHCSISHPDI
Sequence of Sodium channel protein type 5 subunit alpha (Q14524 whole entry): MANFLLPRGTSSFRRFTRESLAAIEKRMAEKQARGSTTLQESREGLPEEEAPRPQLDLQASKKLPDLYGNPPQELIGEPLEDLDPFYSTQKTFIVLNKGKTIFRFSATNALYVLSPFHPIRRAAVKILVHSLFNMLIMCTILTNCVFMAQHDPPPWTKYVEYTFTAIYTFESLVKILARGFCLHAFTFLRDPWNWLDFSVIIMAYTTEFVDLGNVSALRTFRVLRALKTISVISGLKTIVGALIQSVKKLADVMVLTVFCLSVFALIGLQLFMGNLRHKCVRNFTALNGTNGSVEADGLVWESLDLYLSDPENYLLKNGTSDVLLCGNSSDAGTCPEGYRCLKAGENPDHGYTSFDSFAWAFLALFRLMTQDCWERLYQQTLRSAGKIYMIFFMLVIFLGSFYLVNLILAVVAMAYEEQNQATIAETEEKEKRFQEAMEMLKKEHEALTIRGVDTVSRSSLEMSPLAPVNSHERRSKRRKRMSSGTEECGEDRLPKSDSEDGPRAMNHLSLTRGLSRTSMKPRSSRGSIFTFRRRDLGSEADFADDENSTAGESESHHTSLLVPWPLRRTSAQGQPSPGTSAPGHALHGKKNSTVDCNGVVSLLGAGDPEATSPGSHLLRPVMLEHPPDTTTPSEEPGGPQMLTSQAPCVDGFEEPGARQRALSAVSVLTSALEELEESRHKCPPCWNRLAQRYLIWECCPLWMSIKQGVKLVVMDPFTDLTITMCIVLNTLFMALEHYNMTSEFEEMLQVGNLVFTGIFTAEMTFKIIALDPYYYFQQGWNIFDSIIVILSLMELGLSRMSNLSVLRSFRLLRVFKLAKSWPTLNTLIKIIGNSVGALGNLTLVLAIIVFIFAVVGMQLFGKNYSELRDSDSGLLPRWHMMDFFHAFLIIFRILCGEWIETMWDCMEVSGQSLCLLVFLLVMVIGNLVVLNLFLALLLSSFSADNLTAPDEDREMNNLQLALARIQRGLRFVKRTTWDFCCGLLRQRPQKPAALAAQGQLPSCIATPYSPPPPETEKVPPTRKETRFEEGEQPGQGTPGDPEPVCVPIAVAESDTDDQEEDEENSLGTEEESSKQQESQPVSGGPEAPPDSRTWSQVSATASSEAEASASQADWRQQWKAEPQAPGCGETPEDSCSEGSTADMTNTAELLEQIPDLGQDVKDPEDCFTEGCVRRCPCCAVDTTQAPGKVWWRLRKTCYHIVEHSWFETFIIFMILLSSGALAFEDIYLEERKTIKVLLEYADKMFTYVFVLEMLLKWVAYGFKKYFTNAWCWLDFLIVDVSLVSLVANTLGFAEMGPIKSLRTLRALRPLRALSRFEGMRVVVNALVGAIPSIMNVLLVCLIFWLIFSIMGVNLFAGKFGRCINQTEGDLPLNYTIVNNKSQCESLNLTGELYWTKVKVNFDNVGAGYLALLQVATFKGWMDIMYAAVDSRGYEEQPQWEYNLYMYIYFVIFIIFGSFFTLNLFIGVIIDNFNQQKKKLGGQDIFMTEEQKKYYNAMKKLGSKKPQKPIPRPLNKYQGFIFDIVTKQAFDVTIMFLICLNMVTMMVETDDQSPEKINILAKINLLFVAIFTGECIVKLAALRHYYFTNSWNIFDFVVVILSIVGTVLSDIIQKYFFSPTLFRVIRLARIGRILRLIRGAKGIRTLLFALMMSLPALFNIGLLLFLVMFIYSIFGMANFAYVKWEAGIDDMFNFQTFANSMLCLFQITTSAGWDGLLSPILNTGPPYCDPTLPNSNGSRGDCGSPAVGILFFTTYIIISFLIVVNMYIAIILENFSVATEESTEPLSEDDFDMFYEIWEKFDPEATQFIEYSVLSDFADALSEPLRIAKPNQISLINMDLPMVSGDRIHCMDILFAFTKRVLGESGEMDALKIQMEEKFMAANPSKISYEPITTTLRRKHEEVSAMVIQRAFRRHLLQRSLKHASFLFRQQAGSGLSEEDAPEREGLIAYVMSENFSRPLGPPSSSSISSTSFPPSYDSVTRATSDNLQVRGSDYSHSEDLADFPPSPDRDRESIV
Sequence of Transient receptor potential cation channel subfamily V member 1 (Q8NER1 whole entry): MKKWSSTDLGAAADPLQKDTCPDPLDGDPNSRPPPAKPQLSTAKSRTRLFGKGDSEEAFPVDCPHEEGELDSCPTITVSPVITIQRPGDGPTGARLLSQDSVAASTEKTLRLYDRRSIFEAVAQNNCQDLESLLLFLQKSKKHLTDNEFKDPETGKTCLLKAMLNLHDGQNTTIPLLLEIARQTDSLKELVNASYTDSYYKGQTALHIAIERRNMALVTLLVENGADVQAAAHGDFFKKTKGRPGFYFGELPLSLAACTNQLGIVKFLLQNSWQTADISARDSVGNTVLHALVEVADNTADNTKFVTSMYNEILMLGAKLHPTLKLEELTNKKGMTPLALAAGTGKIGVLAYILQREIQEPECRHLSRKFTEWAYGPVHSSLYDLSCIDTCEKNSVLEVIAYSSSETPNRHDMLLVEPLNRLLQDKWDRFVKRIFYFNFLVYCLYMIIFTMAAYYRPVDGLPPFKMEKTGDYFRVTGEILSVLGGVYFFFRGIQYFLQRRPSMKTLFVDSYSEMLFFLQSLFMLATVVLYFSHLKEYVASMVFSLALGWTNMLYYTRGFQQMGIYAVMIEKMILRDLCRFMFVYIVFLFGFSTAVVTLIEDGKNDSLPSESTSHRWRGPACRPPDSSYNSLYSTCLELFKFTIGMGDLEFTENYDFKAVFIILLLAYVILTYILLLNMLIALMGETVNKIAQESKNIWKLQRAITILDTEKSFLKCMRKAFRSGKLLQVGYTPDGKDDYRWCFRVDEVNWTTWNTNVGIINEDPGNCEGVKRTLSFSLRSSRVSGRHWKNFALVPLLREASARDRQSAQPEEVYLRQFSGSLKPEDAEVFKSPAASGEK
T1 sequence (O75762 whole entry): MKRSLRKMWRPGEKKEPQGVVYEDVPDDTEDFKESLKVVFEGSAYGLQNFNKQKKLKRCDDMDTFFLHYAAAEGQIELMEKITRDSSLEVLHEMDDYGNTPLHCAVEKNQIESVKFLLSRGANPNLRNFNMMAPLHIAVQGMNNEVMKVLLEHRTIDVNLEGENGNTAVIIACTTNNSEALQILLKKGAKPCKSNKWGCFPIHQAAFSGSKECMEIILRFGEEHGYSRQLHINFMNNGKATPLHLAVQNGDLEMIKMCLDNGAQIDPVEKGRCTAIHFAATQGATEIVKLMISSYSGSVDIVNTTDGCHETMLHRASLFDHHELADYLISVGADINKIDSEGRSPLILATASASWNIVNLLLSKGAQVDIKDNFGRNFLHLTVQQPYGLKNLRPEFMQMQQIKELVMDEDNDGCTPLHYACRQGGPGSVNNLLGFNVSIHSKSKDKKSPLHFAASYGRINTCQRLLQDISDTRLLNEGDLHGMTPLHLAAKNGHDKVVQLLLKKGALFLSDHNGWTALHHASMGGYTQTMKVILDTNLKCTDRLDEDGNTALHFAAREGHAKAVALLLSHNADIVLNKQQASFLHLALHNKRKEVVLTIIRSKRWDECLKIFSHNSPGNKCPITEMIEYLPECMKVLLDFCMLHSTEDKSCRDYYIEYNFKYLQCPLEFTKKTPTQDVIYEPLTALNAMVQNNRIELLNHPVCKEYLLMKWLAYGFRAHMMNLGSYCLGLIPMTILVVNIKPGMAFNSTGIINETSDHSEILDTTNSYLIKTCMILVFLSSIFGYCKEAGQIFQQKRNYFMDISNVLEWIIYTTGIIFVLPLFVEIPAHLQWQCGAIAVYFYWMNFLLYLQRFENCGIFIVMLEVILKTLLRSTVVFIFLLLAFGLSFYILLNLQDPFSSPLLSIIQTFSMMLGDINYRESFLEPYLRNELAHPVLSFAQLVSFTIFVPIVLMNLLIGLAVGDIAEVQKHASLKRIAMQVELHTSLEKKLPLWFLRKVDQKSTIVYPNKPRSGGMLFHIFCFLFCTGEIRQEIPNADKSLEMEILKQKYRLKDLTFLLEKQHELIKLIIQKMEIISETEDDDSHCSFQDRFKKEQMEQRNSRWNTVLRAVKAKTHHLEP
Sequence of Transient receptor potential cation channel subfamily A member 1 (Rattus norvegicus) (Q6RI86 whole entry): as the sequence (Q6RI86 whole entry) above

Row | Compound | IC50 [1] [nM] | IC50 [2] [nM] | also measured
1 | Fc1ccc(-c2n[nH]c3cc(OC(F)(F)F)cnc23)cc1 | 257 | 216 | –
2 | Cn1nc(Nc2ccc(Cl)nc2)c2ccc(C(F)(F)F)cc21 | > 10000 | – | –
3 | Fc1ccc(Nc2n[nH]c3cc(C(F)(F)F)cnc23)cc1F | 38 | 23 | –
4 | CN(c1ccc(Cl)nc1)c1n[nH]c2cc(C(F)(F)F)ccc12 | > 10000 | – | –
5 | Fc1ccc(Nc2n[nH]c3cc(C(F)(F)F)ncc23)cc1F | 645 | – | –
6 | Fc1ccc(-c2n[nH]c3cc(C(F)(F)F)cnc23)cc1F | 450 | 255 | –
7 | Fc1ccc2[nH]c(-c3n[nH]c4cc(OC(F)(F)F)cnc34)cc2c1 | 91 | 8 | –
8 | Fc1ccc(Nc2n[nH]c3cc(-c4ccc(F)c(F)c4)ccc23)cc1F | 3700 | – | –
9 | FC(F)(F)c1ccc2c(Nc3ccc(C(F)(F)F)nc3)n[nH]c2c1 | > 10000 | – | –
10 | COCCNC(=O)c1ccc2c(-c3ccc(C#N)cc3)n[nH]c2c1 | 2670 | 453 | –
11 | FC(F)(F)c1ccc2c(Nc3ccc(Cl)cc3)n[nH]c2c1 | 42 | 9 | –
12 | Fc1ccc2[nH]c(-c3n[nH]c4cc(OC(F)(F)F)ccc34)cc2c1 | 748 | 116 | –
13 | N#Cc1ccc(-c2n[nH]c3cc(OC(F)(F)F)ccc23)s1 | 74 | 80 | –
14 | Fc1ccc(Nc2n[nH]c3cc(OC(F)(F)F)cnc23)nc1 | 2540 | 813 | –
15 | Fc1ccc(Nc2n[nH]c3cc(Cl)ccc23)cc1F | 111 | 49 | –
16 | Fc1ccc(-c2n[nH]c3cc(C(F)(F)F)ccc23)cc1F | 2100 | 329 | –
17 | Fc1ccc(Nc2n[nH]c3cc(OC(F)(F)F)ccc23)cc1F | 131 | < 100 | inhibition [3]: 96%
18 | CN(c1ccc(Cl)nc1)c1nn(C)c2cc(C(F)(F)F)ccc12 | > 10000 | – | –
19 | Fc1ccc(Nc2n[nH]c3cc(-c4ccccc4OC(F)(F)F)ccc23)cc1F | 1200 | – | –
20 | FC(F)(F)c1ccc2c(Nc3ccc(Cl)nc3)n[nH]c2c1 | 550 | – | IC50 [4]: > 100000 nM; IC50 [5]: 2600 nM; IC50 [6]: > 30000 nM; EC50 [7]: 37 nM; IC50 [8]: 2500 nM; IC50 [9]: 8520 nM
21 | N#Cc1ccc(-c2n[nH]c3cc(OC(F)(F)F)ccc23)cn1 | 1180 | 271 | –
22 | Fc1ccc(Nc2n[nH]c3cc(OC(F)(F)F)cnc23)cc1F | 20 | 11 | IC50 [10]: 132 nM; Drug uptake(free) [11]: 7 to 59 nM; Papp A→B (MDR1 [12]): 2 ×10⁻⁶ cm/s; IC50 [13]: 16000 nM; microsomal CLint [14]: 99 µL/min/mg; IC50 [15]: 8700 nM; Drug uptake [16]: 304 µg/g; IC50 [17]: 11 nM; IC50 [6]: > 30000 nM; IC50 [8]: 330 nM; IC50 [18]: > 30000 nM; Papp [19]: 0.00333 ×10⁻⁶ cm/s; Drug uptake [20]: 20 µg/g; microsomal CLint [21]: 73 µL/min/mg; Papp B→A (MDR1 [22]): 7 ×10⁻⁶ cm/s; Activity (Rattus norvegicus [23]): Active; solubility kinetic [24]: 1.6 µg/mL (≈ 4.85 µM); IC50 [9]: 18200 nM
23 | Fc1ccc(-c2n[nH]c3cc(NC4CCN(CC5CC5)CC4)cnc23)cc1 | 4630 | 1850 | –
24 | Clc1ccc(Nc2n[nH]c3ccccc23)cc1 | 11700 | – | –
25 | Fc1ccc(-c2n[nH]c3cc(OC(F)(F)F)cnc23)cc1F | 134 | 128 | –
26 | Fc1ccc(Nc2n[nH]c3cc(C(F)(F)F)ccc23)cc1F | 53 | 9 | –
27 | N#Cc1ccc(-c2n[nH]c3cc(OC(F)(F)F)ccc23)cc1 | 686 | 246 | Papp A→B (MDR1 [12]): 4 ×10⁻⁶ cm/s; IC50 [4]: > 30000 nM; Activity (Rattus norvegicus [25]): Dose-dependent effect; minimal effective dose (Rattus norvegicus [25]; read-out: MED): 100 mg/kg; microsomal CLint [14]: 58 µL/min/mg; IC50 [15]: 17700 nM; Papp (MDCKII-LE): < 0.1 ×10⁻⁶ cm/s; IC50 [5]: > 3000 nM; IC50 [17]: 195 nM; IC50 [6]: > 30000 nM; EC50 [7]: > 30000 nM; concentration (Blood): 11 to 52 nM; IC50 [8]: > 10000 nM; Activity (Rattus norvegicus [26]): Active; microsomal CLint [21]: < 8 µL/min/mg; Papp B→A (MDR1 [22]): 8 ×10⁻⁶ cm/s; solubility kinetic [24]: 4.8 µg/mL (≈ 15.8 µM); IC50 [9]: 17300 nM

Source: ChEMBL document CHEMBL4033760, “Discovery of a Series of Indazole TRPA1 Antagonists” (ACS Med Chem Lett, 2017)
